ChEMBL document CHEMBL1137302 (J Med Chem, 2006)
Activity calls are given as the source filed them. The calls are words filed in the database; no cut-off is given here.

What was measured:
[1] = Cmax in dog at 1 mg/kg, po; format: ADME, organism-based, Canis lupus familiaris; parameters: dose 1 mg/kg, route oral; conditions: in vivo
Method in brief: (§1)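 Single 1 mg/kg dose given iv, sc or orally to Sprague-Dawley rats, dogs and monkeys; plasma concentrations followed over time (mean ± SEM, n = 3). Cmax, AUC, half-life, clearance and bioavailability calculated from the curves.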

[2] = tested on: D(2) dopamine receptor (Mustela putorius furo); assay: Agonist activity at ferret D2 receptor in HEK293 cells coexpressing Galphaqo5 by FLIPR relative to dopamine upto 10 uM
[3] = AUC in dog at 1 mg/kg, po; format: ADME, organism-based, Canis lupus familiaris; parameters: dose 1 mg/kg, route oral; conditions: plasma; method in brief: as §1
D(4) dopamine receptor [4] = biological target: T1, D(4) dopamine receptor (Homo sapiens, UniProt P21917); assay: Displacement of [3H]A369508 from human D4 receptor expressed in HEK293 cell membrane; format: cell membranes
T1 sequence (P21917 whole entry): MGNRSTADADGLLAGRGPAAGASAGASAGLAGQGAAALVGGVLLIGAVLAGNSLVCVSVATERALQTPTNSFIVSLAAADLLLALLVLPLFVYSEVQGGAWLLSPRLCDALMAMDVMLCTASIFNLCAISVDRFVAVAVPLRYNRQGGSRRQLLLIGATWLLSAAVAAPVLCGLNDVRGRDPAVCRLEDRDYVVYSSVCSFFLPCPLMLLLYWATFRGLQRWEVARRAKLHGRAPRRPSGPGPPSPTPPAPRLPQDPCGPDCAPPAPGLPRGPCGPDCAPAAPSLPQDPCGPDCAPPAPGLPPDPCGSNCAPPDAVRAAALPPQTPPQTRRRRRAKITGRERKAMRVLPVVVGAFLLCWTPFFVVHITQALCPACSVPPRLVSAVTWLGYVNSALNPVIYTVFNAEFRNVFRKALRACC

[5] = Plasma clearance in iv dosed dog; format: ADME, organism-based, Canis lupus familiaris; method in brief: as §1
[6] = Half life in rat at 1 mg/kg, sc; format: ADME, organism-based; parameters: dose 1 mg/kg, route subcutaneous; conditions: in vivo; method in brief: as §1
[7] = biological target: cGMP-specific 3',5'-cyclic phosphodiesterase (Homo sapiens) (UniProt O76074); assay: Activity at PDE5 at 10 uM
Method in brief: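 Broad selectivity panel (over 70 receptors, ion channels and neuronal receptors, PDE1-6 included) run at a single 10 µM concentration.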

Mustela putorius furo = species on record: Mustela putorius furo; assay: Induction of nausea in ferret; format: functional, organism-based
hERG [8] = biological target: T2, hERG (Homo sapiens, UniProt Q12809); assay: Blockade of current at hERG expressed in HEK293 cells at 1 ug/mL; format: cell-based; conditions: HEK293 cells that express hERG
Method in brief: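 hERG stably expressed in HEK 293 cells (MEM with 10% FBS, G418), whole-cell voltage clamp. Pipette: K aspartate/KCl/EGTA/MgATP, pH 7.3. Bath: NaCl-based HEPES, pH 7.4. Compound dissolved in DMSO and diluted in bath (DMSO ≤0.1%), one concentration per cell. Steps to -25, 0, 25, 50 mV for 3 s, then -50 mV for 4 s, from -80 mV every 15 s.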

hERG [9] = biological target: T2, hERG; assay: Blockade of current at hERG expressed in HEK293 cells at 3 ug/mL; format: cell-based; conditions: HEK293 cells that express hERG
Method in brief: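 hERG stably expressed in HEK293 cells; whole-cell voltage clamp. Pipette: K aspartate/KCl/EGTA/MgATP, pH 7.3. Bath: NaCl-based HEPES, pH 7.4. Compound dissolved in DMSO (≤0.1%), one concentration per cell. Steps to -25 to +50 mV for 3 s, then -50 mV for 4 s, from -80 mV every 15 s; tail current measured against DMSO vehicle.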

[10] = Half life in rat at 1 mg/kg, po; format: ADME, organism-based; parameters: dose 1 mg/kg, route oral; conditions: in vivo; method in brief: as §1
D(4) dopamine receptor [11] = biological target: T1, D(4) dopamine receptor; assay: Agonist activity at human D4.4 receptor in HEK293 cells coexpressing G-alpha-qo5 by FLIPR; format: functional, cell-based

T2 sequence (Q12809 whole entry): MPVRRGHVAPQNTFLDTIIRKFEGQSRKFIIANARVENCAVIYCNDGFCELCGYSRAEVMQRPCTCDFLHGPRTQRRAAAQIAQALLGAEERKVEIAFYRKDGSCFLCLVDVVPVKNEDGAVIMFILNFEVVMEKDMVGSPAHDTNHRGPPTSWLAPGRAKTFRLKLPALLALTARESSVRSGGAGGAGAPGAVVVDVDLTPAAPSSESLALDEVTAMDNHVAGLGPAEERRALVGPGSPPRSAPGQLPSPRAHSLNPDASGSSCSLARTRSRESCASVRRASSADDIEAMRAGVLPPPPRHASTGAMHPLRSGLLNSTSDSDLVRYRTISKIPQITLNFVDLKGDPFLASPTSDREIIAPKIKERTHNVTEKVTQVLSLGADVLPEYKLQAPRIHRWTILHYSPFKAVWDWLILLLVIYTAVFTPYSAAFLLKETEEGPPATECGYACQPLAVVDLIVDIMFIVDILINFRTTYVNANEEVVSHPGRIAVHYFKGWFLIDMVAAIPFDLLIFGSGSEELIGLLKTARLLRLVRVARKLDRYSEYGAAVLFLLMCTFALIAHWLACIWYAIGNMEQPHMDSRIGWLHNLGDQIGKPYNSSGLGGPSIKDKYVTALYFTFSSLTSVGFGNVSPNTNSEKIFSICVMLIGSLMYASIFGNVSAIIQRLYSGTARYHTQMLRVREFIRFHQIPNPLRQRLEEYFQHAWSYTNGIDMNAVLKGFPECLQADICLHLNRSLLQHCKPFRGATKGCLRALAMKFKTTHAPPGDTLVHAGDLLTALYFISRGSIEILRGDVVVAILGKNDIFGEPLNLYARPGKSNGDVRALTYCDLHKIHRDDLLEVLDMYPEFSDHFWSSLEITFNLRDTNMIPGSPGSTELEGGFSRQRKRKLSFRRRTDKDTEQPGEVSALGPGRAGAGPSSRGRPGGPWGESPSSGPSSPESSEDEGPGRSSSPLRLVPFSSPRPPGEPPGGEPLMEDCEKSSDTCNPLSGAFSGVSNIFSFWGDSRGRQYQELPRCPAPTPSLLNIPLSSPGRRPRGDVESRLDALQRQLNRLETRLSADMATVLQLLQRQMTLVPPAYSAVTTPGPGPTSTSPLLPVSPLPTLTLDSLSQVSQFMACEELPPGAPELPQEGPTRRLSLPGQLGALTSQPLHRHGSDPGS

- Cmax [1]: 1420 ng/mL
- Activity [2]: inactive
- AUC [3]: 4280 ng·h/mL
- Ki (D(4) dopamine receptor [4]): 1440 nM
- clearance [5]: 3.33 mL/min/kg
- half-life [6]: 1.2 h
- Activity [7]: inactive
- half-life [10]: 1.8 h
- EC50 (D(4) dopamine receptor [11]): 89 nM
Structure (SMILES): Cc1cccc(C(=O)NCN2CCC(c3cccc[n+]3[O-])CC2)c1
- Activity (Mustela putorius furo): inactive
- inhibition at 1 ug/mL (hERG [8]): 14.4%
- inhibition at 3 ug/mL (hERG [9]): 14.5%
